Test results from ChEMBL document CHEMBL4219238, “Design, synthesis, molecular modelling and in vitro cytotoxicity analysis of novel carbamate derivatives as inhibitors of Monoacylglycerol lipase” (Bioorg Med Chem, 2018).
Calls of active or inactive are those of the source. The rule behind the calls is not given here.

Key:
Monoglyceride lipase [1] = target: T1, Monoglyceride lipase (Homo sapiens, UniProt Q99685); experiment: Inhibition of recombinant human MAGL using 7-HRA as substrate preincubated for 60 mins followed by substrate addition by fluorescence assay; details: read-out: IC50
T1 sequence (Q99685 whole entry): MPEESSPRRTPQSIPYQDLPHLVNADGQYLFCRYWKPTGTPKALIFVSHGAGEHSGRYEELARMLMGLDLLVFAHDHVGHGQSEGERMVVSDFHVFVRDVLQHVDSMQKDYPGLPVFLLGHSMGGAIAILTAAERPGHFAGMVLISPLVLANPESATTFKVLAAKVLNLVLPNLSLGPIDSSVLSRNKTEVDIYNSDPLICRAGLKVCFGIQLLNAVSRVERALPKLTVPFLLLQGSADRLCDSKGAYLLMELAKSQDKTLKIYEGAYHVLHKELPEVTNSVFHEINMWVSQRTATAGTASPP

Monoglyceride lipase [2] = target: T2, Monoglyceride lipase (Mus musculus, UniProt O35678); experiment: Inhibition of MAGL in mouse B16-F10 cells using 7-HRA as substrate preincubated for 60 mins followed by substrate addition measured every 2.5 mins for 2 hrs by fluorescence assay; type: cell-based; details: read-out: IC50
T2 sequence (O35678 whole entry): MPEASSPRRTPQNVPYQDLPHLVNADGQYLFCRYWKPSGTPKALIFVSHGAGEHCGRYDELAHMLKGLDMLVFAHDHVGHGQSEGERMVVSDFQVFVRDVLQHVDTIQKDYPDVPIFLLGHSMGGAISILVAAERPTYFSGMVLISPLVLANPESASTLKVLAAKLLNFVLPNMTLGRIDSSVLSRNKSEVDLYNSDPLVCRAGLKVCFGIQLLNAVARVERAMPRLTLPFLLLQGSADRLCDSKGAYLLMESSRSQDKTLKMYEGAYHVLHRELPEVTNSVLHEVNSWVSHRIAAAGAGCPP

[3] = target: T3, Monoglyceride lipase (Mus musculus) (UniProt O35678); experiment: Inhibition of MAGL in mouse B16-F10 intact cells at 10 uM using 7-HRA as substrate preincubated for 6 hrs followed by substrate addition by fluorescence assay; type: cell-based
T3 sequence (whole entry): T2 sequence (O35678 whole entry)
Method in brief: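 Intact B16-F10 cells cultured 6 h with compound or DMSO, homogenised 30 min at 4 °C in lysis buffer and spun 1,500 × g 5 min. 1 μg lysate assayed with 10 μM 7-HRA (ex 571/em 588 nm); 5-min values reported; mean ± SEM, n = 3.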

B16-F10 [4] = experiment: Induction of apoptosis in mouse B16F10 cells assessed as live cells at 10 uM after 48 hrs by Annexin V-FITC/propidium iodide staining based flow cytometry (reference value: 88.04%); type: functional
B16-F10 [5] = experiment: Induction of apoptosis in mouse B16F10 cells assessed as early apoptotic cells at 10 uM after 48 hrs by Annexin V-FITC/propidium iodide staining based flow cytometry (reference value: 1.75%); type: functional
B16-F10 [6] = experiment: Induction of apoptosis in mouse B16F10 cells assessed as necrotic cells at 10 uM after 48 hrs by Annexin V-FITC/propidium iodide staining based flow cytometry (reference value: 2.62%); type: functional
B16-F10 [7] = experiment: Induction of apoptosis in mouse B16F10 cells assessed as live cells at 35 nM after 48 hrs by Annexin V-FITC/propidium iodide staining based flow cytometry (reference value: 79.55%); type: functional
B16-F10 [8] = experiment: Induction of apoptosis in mouse B16F10 cells assessed as early apoptotic cells at 35 nM after 48 hrs by Annexin V-FITC/propidium iodide staining based flow cytometry (reference value: 1.43%); type: functional
B16-F10 [9] = experiment: Induction of apoptosis in mouse B16F10 cells assessed as late apoptotic cells at 35 nM after 48 hrs by Annexin V-FITC/propidium iodide staining based flow cytometry (reference value: 13.54%); type: functional
B16-F10 [10] = experiment: Induction of apoptosis in mouse B16F10 cells assessed as necrotic cells at 35 nM after 48 hrs by Annexin V-FITC/propidium iodide staining based flow cytometry (reference value: 5.48%); type: functional
B16-F10 [11] = experiment: Induction of apoptosis in mouse B16F10 cells assessed as early apoptotic cells at 75 nM after 48 hrs by Annexin V-FITC/propidium iodide staining based flow cytometry (reference value: 1.43%); type: functional
B16-F10 [12] = experiment: Induction of apoptosis in mouse B16F10 cells assessed as necrotic cells at 75 nM after 48 hrs by Annexin V-FITC/propidium iodide staining based flow cytometry (reference value: 5.48%); type: functional
B16-F10 [13] = experiment: Effect on ABHD6 mRNA expression in mouse B16F10 cells by RT-PCR method; type: functional
B16-F10 [14] = experiment: Effect on ABHD12 mRNA expression in mouse B16F10 cells by RT-PCR method; type: functional
[15] = Induction of apoptosis in HEK293T cells assessed as live cells at 10 uM after 48 hrs by Annexin V-FITC/propidium iodide staining based flow cytometry (reference value: 82.43%); type: cell-based, HEK-293T; details: human, read-out: Activity
Method in brief: (§1)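 HEK293T (DMEM with 10% FBS) or MCF7 (DMEM/Ham's F-12 1:1, 10% FBS) cells treated 48 h with 10 μM compound or DMSO. Staining with Alexa Fluor 488 annexin V plus 5 μg/ml PI in HEPES/NaCl/CaCl2 binding buffer; 10,000 cells per sample read by flow cytometry; n = 3, mean ± S.E.M.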

HEK-293T = experiment: Induction of apoptosis in HEK293T cells assessed as early apoptotic cells at 10 uM after 48 hrs by Annexin V-FITC/propidium iodide staining based flow cytometry (reference value: 7.41%); type: cell-based; details: human; method in brief: as §1
MCF7 [16] = experiment: Induction of apoptosis in human MCF7 cells assessed as late apoptotic cells at 10 uM after 48 hrs by Annexin V-FITC/propidium iodide staining based flow cytometry (reference value: 8.84%); type: functional; method in brief: as §1
MCF7 [17] = experiment: Induction of apoptosis in human MCF7 cells assessed as necrotic cells at 10 uM after 48 hrs by Annexin V-FITC/propidium iodide staining based flow cytometry (reference value: 5.42%); type: functional; method in brief: as §1
MCF7 [18] = experiment: Induction of apoptosis in human MCF7 cells at 10 uM after 48 hrs in presence of MAGL inhibitor JZL184 by Annexin V-FITC/propidium iodide staining based flow cytometry; type: functional, cell-based

IC50 (Monoglyceride lipase [1]): 6.7 µM
IC50 (Monoglyceride lipase [2]): 13.2 µM
inhibition [3]: Active
Structure (SMILES): O=C(Nc1cccc(-c2ccc(C(F)(F)F)cc2)c1)OCc1ccco1
Activity (B16-F10 [4]): 17.8%
Activity (B16-F10 [5]): 3.87%
Activity (B16-F10 [6]): 14.25%
Activity (B16-F10 [7]): 66.12%
Activity (B16-F10 [8]): 1.9%
Activity (B16-F10 [9]): 29.37%
Activity (B16-F10 [10]): 2.62%
Activity (B16-F10 [11]): 2.44%
Activity (B16-F10 [12]): 4.33%
deltaCT (B16-F10 [13]): 10.73
deltaCT (B16-F10 [14]): 16.84
viability at 48 h, 10 µM [15]: 81.4%
Activity (HEK-293T): 8.13%
Activity (MCF7 [16]): 25.63%
Activity (MCF7 [17]): 5.33%
Activity (MCF7 [18]): Active
